Measured values taken from ChEMBL document CHEMBL1938298, “Synthesis and characterization of [¹²⁵I]2-iodo N-[(S)-{(S)-1-methylpiperidin-2-yl}(phenyl)methyl]3-trifluoromethyl-benzamide as novel imaging probe for glycine transporter 1” (Bioorg Med Chem, 2011).
Calls of active or inactive are those of the source. The rule behind the calls is not given here.

Tests used:
[1] = tested on: Mus musculus; assay: In vivo binding affinity to GlyT1 in ddY mouse brain thalamus at 33.3 kBq, iv after 60 mins in presence of N-Me-SSR504734 2 mg/kg, iv administered 15 mins prior to compound administration relative to control; format: functional
[2] = tested on: Nucleic Acid; assay: Ratio of drug level in brain to blood in ddY mouse at 11.1 kBq, iv after 180 min by gamma counting; format: ADME, organism-based; conditions: 3 h
[3] = tested on: Blood; assay: Drug uptake in ddY mouse blood at 11.1 kBq, iv after 30 min by gamma counting; format: ADME, organism-based; conditions: in vivo, 0.5 h
How it was run: (§1)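 Male ddY mice (6 weeks, 30–35 g) received about 11.1 kBq [125I]tracer in 0.1 mL i.v. via tail vein. Killed at set times, organs dissected and weighed, radioactivity gamma counted. Reported as % injected dose/g tissue, mean ± SD, n = 5–6.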

[4] = tested on: Kidney; assay: Drug uptake in ddY mouse kidney at 11.1 kBq, iv after 0.5 min by gamma counting; format: ADME, organism-based; conditions: in vivo; how it was run: as §1
[5] = tested on: Liver; assay: Drug uptake in ddY mouse liver at 11.1 kBq, iv after 15 min by gamma counting; format: ADME, organism-based; conditions: in vivo
How it was run: (§2)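 Male ddY mice (6 weeks, 30–35 g) were given about 11.1 kBq of [125I]tracer in 0.1 mL i.v. via the tail vein. At each time point the animals were killed and organs dissected, weighed and gamma-counted. Uptake is expressed as % injected dose per gram of tissue, mean ± SD, n = 5–6.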

[6] = tested on: Lung; assay: Drug uptake in ddY mouse lung at 11.1 kBq, iv after 30 min by gamma counting; format: ADME, organism-based; conditions: in vivo, 0.5 h; how it was run: as §2
[7] = tested on: Kidney; assay: Drug uptake in ddY mouse kidney at 11.1 kBq, iv after 5 min by gamma counting; format: ADME, organism-based; conditions: in vivo; how it was run: as §2
[8] = tested on: Pancreas; assay: Drug uptake in ddY mouse pancreas at 11.1 kBq, iv after 0.5 min by gamma counting; format: ADME, organism-based; conditions: in vivo; how it was run: as §2
[9] = tested on: Heart; assay: Drug uptake in ddY mouse heart at 11.1 kBq, iv after 5 min by gamma counting; format: ADME, organism-based; conditions: in vivo; how it was run: as §1
[10] = tested on: Spleen; assay: Drug uptake in ddY mouse spleen at 11.1 kBq, iv after 60 min by gamma counting; format: ADME, organism-based; conditions: in vivo, 1 h; how it was run: as §2
[11] = target: T1, Sodium- and chloride-dependent glycine transporter 1 (Rattus norvegicus) (UniProt P28572); assay: Binding affinity to GlyT1 in rat brain medullary region at 0.03 to 0.04 nM preincubated for 20 mins in binding buffer before compound addition measured after 30 mins by autoradiography in presence of 0.01 mM GlyT1 inhibitor HPCP relative to control; format: tissue-based; conditions: tested as the 125I-labelled form
T1 sequence (whole entry): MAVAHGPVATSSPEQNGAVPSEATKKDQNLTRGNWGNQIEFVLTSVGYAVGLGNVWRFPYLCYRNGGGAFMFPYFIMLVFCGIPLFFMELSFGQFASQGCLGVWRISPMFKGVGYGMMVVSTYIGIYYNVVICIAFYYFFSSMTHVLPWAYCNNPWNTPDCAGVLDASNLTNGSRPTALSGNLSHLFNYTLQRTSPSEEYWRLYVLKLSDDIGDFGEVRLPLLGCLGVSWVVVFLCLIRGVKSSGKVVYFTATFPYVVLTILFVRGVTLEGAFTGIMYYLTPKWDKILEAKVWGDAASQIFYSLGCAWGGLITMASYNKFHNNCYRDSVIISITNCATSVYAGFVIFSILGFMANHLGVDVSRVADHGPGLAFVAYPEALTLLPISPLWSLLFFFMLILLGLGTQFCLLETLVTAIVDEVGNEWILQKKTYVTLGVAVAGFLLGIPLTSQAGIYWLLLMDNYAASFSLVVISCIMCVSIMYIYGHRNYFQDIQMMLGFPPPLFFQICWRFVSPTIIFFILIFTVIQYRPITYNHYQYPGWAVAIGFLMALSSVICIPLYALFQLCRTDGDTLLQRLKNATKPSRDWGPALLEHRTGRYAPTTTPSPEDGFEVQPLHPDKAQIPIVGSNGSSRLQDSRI
How it was run: (§3)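 Rat brain sagittal sections (20 µm) preincubated 20 min at 25 °C in Tris-HCl buffer pH 7.5 (NaCl, KCl, MgCl2, CaCl2), then 30 min at 25 °C with [125I] tracer (100 kBq, 0.03–0.04 nM) plus competitor (10 µM; glycine 1 or 10 mM). Cold washes, imaging plate 3 days, ROI PSL minus background per mm². % control from ≥triplicate slices, three rats.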

[12] = target: T1, Sodium- and chloride-dependent glycine transporter 1 (Rattus norvegicus); assay: Binding affinity to GlyT1 in rat brain midbrain at 0.03 to 0.04 nM preincubated for 20 mins in binding buffer before compound addition measured after 30 mins by autoradiography in presence of 0.01 mM NMDA receptor glycine site antagonist L-701,324 relative to control; format: tissue-based; conditions: tested as the 125I-labelled form
[13] = target: T1, Sodium- and chloride-dependent glycine transporter 1 (Rattus norvegicus); assay: Binding affinity to GlyT1 in rat brain cerebellar white matter at 0.03 to 0.04 nM preincubated for 20 mins in binding buffer before compound addition measured after 30 mins by autoradiography relative to control; format: tissue-based; conditions: tested as the 125I-labelled form
[14] = target: T1, Sodium- and chloride-dependent glycine transporter 1 (Rattus norvegicus); assay: Binding affinity to GlyT1 in rat brain midbrain at 0.03 to 0.04 nM preincubated for 20 mins in binding buffer before compound addition measured after 30 mins by autoradiography in presence of 1 mM GlyT1 substrate glycine relative to control; format: tissue-based; conditions: tested as the 125I-labelled form
[15] = target: T1, Sodium- and chloride-dependent glycine transporter 1 (Rattus norvegicus); assay: Binding affinity to GlyT1 in rat brain cerebellum at 0.03 to 0.04 nM preincubated for 20 mins in binding buffer before compound addition measured after 30 mins by autoradiography in presence of 10 mM GlyT1 substrate glycine relative to control; format: tissue-based; conditions: tested as the 125I-labelled form; how it was run: as §3
[16] = tested on: Mus musculus; assay: In vivo binding affinity to GlyT1 in ddY mouse brain hippocampus at 33.3 kBq, iv after 30 mins in presence of N-Me-SSR504734 2 mg/kg, iv administered 15 mins prior to compound administration relative to control; format: functional, organism-based; design: dose 2 mg/kg; conditions: tested as the 125I-labelled form
How it was run: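 Blocking study in male ddY mice (6 weeks, 30–35 g). The blocker (2 mg/kg in 30% DMSO/saline) was injected i.v. 15 min before about 33.3 kBq [125I]tracer i.v.; mice were killed at 30 or 60 min. Brains were divided into cortex, corpus callosum, hippocampus, thalamus, midbrain, medulla and cerebellum, weighed and gamma-counted as % dose/g. Values are mean ± SD, n = 5–6, compared to control by Kruskal–Wallis with Dunn's post-test.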

[17] = target: T1, Sodium- and chloride-dependent glycine transporter 1 (Rattus norvegicus); assay: Binding affinity to GlyT1 in rat brain cerebellum at 0.03 to 0.04 nM preincubated for 20 mins in binding buffer before compound addition measured after 30 mins by autoradiography in presence of 0.01 mM GlyT2 inhibitor ORG25543 relative to control; format: tissue-based; conditions: tested as the 125I-labelled form; how it was run: as §3
[18] = target: T1, Sodium- and chloride-dependent glycine transporter 1 (Rattus norvegicus); assay: Binding affinity to GlyT1 in rat brain cerebral cortex at 0.03 to 0.04 nM preincubated for 20 mins in binding buffer before compound addition measured after 30 mins by autoradiography in presence of 0.01 mM NMDA receptor glycine site antagonist L-701,324 relative to control; format: tissue-based; conditions: tested as the 125I-labelled form; how it was run: as §3
[19] = tested on: Mus musculus; assay: In vivo binding affinity to GlyT1 in ddY mouse brain midbrain at 33.3 kBq, iv after 60 mins in presence of SSR504734 2 mg/kg, iv administered 15 mins prior to compound administration relative to control; format: functional, organism-based; design: dose 2 mg/kg; conditions: tested as the 125I-labelled form
[20] = target: T1, Sodium- and chloride-dependent glycine transporter 1 (Rattus norvegicus); assay: Binding affinity to GlyT1 in rat brain hippocampus at 0.03 to 0.04 nM preincubated for 20 mins in binding buffer before compound addition measured after 30 mins by autoradiography in presence of 0.01 mM GlyT1 inhibitor HPCP relative to control; format: tissue-based; conditions: tested as the 125I-labelled form; how it was run: as §3

Ratio [2]	Drug uptake [3]	Drug uptake [4]	Drug uptake [5]	Drug uptake [6]	Drug uptake [7]	Drug uptake [8]	Drug uptake [9]	Drug uptake [10]	Activity [11]	Activity [12]	Activity [13]	Activity [14]	Activity [15]	Activity [17]	Activity [18]	Activity [20]	SMILES	Activity [1]	Activity [16]	Activity [19]
0.85	0.9 % ID/g	4.05 % ID/g	11.51 % ID/g	17.07 % ID/g	10.71 % ID/g	1.18 % ID/g	5.17 % ID/g	5.86 % ID/g									CN1CCCC[C@H]1[C@@H](NC(=O)c1cccc(C(F)(F)F)c1[125I])c1ccccc1	56%		
									20.5%	81.3%	Active	106%	44.9%	124%	92.5%	55.9%	CN1CCCC[C@H]1[C@@H](NC(=O)c1cccc(C(F)(F)F)c1I)c1ccccc1		Active	inactive
